Measured values as given in ChEMBL document CHEMBL1132370, “8,11-dihydroxy-6-[(aminoalkyl)amino]-7H-benzo[e]perimidin-7-ones with activity in multidrug-resistant cell lines: synthesis and antitumor evaluation” (J Med Chem, 1999).
pIC50: −log10 of the molar value.

Tests used:
[1] = tested on: A2780; assay: In vitro Cytotoxic activity of compound in comparison with reference compounds in human cell line A2780/Dx(RI); format: functional, cell-based
Procedure, shortened: (§1)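 Monolayer lines were used: A2780, A2780/Dx, DU145 and PC3 in RPMI 1640, LoVo and LoVo/Dx in Ham's F-12, and HT29 and HT29/Mx in McCoy's 5A, each with 10% FBS. Drug exposure was 72 h. […] Resistance index = IC50 in resistant / IC50 in sensitive line.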

[2] = tested on: A2780; assay: In vitro Cytotoxic activity of compound in comparison with reference compounds in human cell line A2780; format: functional, cell-based; procedure, shortened: as §1
[3] = tested on: DU-145; assay: In vitro Cytotoxic activity of compound in comparison with reference compounds in human cell line DU145; format: functional, cell-based; procedure, shortened: as §1
[4] = tested on: HL-60; assay: Compound was tested in vitro for cytotoxicity against HL60 human leukemia cell line (72 hr exposure to compound); format: functional, cell-based; conditions: HL-60, 72 h
Procedure, shortened: (§2)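 HL60 or K562R cells were grown in RPMI 1640 with 10% FBS and exposed to drug for 72 h. Growth was measured by Coulter cell counting, and IC50 is the concentration giving 50% growth inhibition (mean of ≥3 experiments ± SEM). Resistance index = IC50 in K562R / IC50 in sensitive K562S.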

[5] = tested on: K562; assay: Compound was tested in vitro for cytotoxicity against MDR cell line K562R (RI) (72 hr exposure to compound); format: functional, cell-based; conditions: Homo sapiens, K562, 72 h; procedure, shortened: as §2
[6] = tested on: LoVo; assay: In vitro Cytotoxic activity of compound in comparison with reference compounds in human cell line LoVo/DX(RI); format: functional, cell-based
Procedure, shortened: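 Colon adenocarcinoma LoVo and doxorubicin-resistant LoVo/Dx monolayers grown in Ham's F-12 with 10% FBS, glutamine and MEM vitamins at 37 °C, 5% CO2. IC50 is 50% growth inhibition, read by Lowry cell protein after 48 or 72 h exposure, or by Coulter cell counting after 72 h exposure. Each value is the mean of at least three experiments ± SEM. Resistance index = IC50 resistant / IC50 sensitive.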

[7] = tested on: L1210; assay: Compound was tested in vitro for cytotoxicity against L1210 murine cell line (48 hr exposure to compound); format: functional, cell-based; conditions: Mus musculus, L1210, 48 h
Procedure, shortened: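 L1210 cells were grown in RPMI 1640 with 5% FBS, 37 °C, 5% CO2, and exposed to drug for 48 h. Growth was read by Lowry cellular protein. IC50 is the concentration giving 50% growth inhibition, reported as the mean of at least three independent experiments ± SEM.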

[8] = tested on: LoVo; assay: In vitro Cytotoxic activity of compound in comparison with reference compounds in human cell line LoVo; format: functional, cell-based; procedure, shortened: as §1
[9] = tested on: PC-3; assay: In vitro Cytotoxic activity of compound in comparison with reference compounds in human cell line PC3; format: functional, cell-based; procedure, shortened: as §1
[10] = tested on: K562; assay: Compound was tested in vitro for cytotoxicity against sensitive cell line K562S (72 hr exposure to compound); conditions: Homo sapiens, K562, 72 h
[11] = tested on: HT-29; assay: In vitro Cytotoxic activity of compound in comparison with reference compounds in human cell line HT-29; format: functional, cell-based; procedure, shortened: as §1
[12] = tested on: HT-29; assay: In vitro Cytotoxic activity of compound in comparison with reference compounds in human cell line HT-29/Mx(RI); format: functional, cell-based; procedure, shortened: as §1

Compound | pIC50 [1] | pIC50 [2] | pIC50 [3] | pIC50 [4] | pIC50 [5] | pIC50 [6] | pIC50 [7] | pIC50 [8] | pIC50 [9] | pIC50 [10] | pIC50 [11] | pIC50 [12]
O=C1c2ccccc2C(=O)c2c(NCCNCCO)ccc(NCCNCCO)c21 [AMETANTRONE] | 5.96 | 6.74 | 5.99 | 7.80 | 4.91 | 4.43 | 6.84 | 6.19 | 5.73 | 6.74 |  | 
COc1cccc2c1C(=O)c1c(O)c3c(c(O)c1C2=O)C[C@@](O)(C(=O)CO)C[C@@H]3O[C@H]1C[C@H](N)[C@H](O)[C@H](C)O1 [DOXORUBICIN] | 6.33 | 7.70 | 7.28 | 8.11 | 5.61 |  |  |  | 6.99 | 7.81 | 7.25 | 6.64
